Only some compounds are listed: those with a hit (about 1.2% of all), similar ones and a draw of the others.
proCasp7 act: procaspase-7 activators, primary screen, counter-screen for procaspase-3 activator project, biochemical, absorbance, HTS, human. Caspase-7 (Homo sapiens), P55210. recombinant procaspase-7, Ac-DEVD-pNA absorbance 405 nm; D23A/D198A/D206A triple mutant, cannot self-cleave; scale: DMSO 0, 5 µM enzyme 100. activation, % at 8.5 µM. hit rate 0.093% among 330,000. AID 463210, 2010;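 active = percent activation above the screen-wide mean plus 3 SD, cut at about 25% in these data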
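Assay system: Uncleavable procaspase-7 mutant enzyme / Input: 2 µM procaspase-7 mutant as dispensed / Dosing: single nominal 8.5 µM compound dose, 0.8% DMSO final / Timing: 1 h enzyme–compound preincubation and 2 h substrate reaction, both 25 °C / Detection: p-Nitroaniline absorbance at 405 nm, read at 0 and 120 min / Replication: singlicate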
IDE cell activ: human IDE activators in live cells, primary screen, fluorescence polarization, HEK cells, FAbeta-B substrate | activation, % at 5.96 µM | Insulin-degrading enzyme (Homo sapiens), P14735 | hit rate 0.073% among 340,000 | FAbeta-B cleavage; 0% vehicle, 100% cell-free pure enzyme wells;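 active = activation above the mean of all tested compounds plus 3 SD, set per screening campaign, cut at about 17% in these data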
Target sequence (P14735 whole entry, looked up): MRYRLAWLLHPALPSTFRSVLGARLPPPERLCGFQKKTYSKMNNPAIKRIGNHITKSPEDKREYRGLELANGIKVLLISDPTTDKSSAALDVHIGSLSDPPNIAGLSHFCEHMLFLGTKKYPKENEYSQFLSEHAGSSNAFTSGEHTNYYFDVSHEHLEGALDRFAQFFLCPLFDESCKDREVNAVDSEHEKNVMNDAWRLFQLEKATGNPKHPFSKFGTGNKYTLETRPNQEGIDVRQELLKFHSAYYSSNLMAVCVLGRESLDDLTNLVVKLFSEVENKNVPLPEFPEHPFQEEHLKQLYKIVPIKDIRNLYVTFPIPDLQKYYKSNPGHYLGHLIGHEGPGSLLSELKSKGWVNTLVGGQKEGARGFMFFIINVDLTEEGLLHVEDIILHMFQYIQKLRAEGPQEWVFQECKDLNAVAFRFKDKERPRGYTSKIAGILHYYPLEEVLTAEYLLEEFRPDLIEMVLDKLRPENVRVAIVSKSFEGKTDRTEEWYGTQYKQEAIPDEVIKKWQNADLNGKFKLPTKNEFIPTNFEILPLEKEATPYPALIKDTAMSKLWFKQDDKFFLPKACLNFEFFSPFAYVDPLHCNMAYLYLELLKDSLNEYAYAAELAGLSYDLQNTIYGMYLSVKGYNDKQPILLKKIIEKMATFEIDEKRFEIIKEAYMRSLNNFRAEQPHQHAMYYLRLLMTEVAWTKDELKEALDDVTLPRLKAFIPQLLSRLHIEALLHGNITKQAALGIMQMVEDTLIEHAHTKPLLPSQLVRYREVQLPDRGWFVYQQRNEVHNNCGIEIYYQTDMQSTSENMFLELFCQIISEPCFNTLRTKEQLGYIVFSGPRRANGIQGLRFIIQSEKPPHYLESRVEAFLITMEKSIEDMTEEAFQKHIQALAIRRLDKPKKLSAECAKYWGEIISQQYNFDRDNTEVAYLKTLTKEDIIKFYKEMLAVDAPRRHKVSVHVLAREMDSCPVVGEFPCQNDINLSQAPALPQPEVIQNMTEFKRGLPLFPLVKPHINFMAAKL
IDE cell inh: human IDE inhibitors in live cells, primary screen, fluorescence polarization, HEK cells, FAbetaB substrate; hit rate 0.41% among 320,000; inhibition, % at 5.59 µM; FAbetaB cleavage; Insulin-degrading enzyme (Homo sapiens), P14735;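 active = percent inhibition above the average of all tested compounds plus 3 SD, set per screening campaign, cut at about 16% in these data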;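 note: IDE supplied by intact live HEK cells; FP after avidin binding of uncleaved biotin substrate so inhibition keeps polarization high; 0% = DMSO wells and 100% = 60 µM reference IDE inhibitor Ii1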
TPT1 inhibitor: Candida albicans TPT1 enzyme inhibitors, primary screen, biochemical, fluorescence polarization; tRNA 2'-phosphotransferase TPT1 (Candida albicans SC5314); recombinant caTPT1, FP RNA substrate dephosphorylation; inhibition, % at 5 µM; hit rate 0.81% among 300,000; AID 1962, 2009;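 active = inhibition above the mean of all tested compounds plus 3 SD, set per screening campaign, cut at about 24% in these data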;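 note: plate controls were DMSO alone for no effect and ferristatin control at 100 nM for full effect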
procasp3 activ: activators of human procaspase-3 D3A mutant, primary screen, biochemical, absorbance, PC-3 D3A mutant, single concentration | Caspase-3 (Homo sapiens), P42574 | recombinant procaspase-3 D3A, Ac-DEVD-pNA absorbance 405 nm | activation, % at 8.5 µM | hit rate 0.11% among 330,000;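 active = activation above the mean of all tested compounds plus 3 SD, cut at about 21% in these data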;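 note: 0% = DMSO alone and 100% = DMSO wells spiked with extra 5 µM PC-3 D3A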
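Assay system: Procaspase-3 D3A mutant, all three cleavage aspartates alanine. Buffer or medium: Zinc-free HEPES saline buffer with Triton X-100. Times: 1 h compound preincubation, 2 h substrate hydrolysis at 25 °C. Measured by: 405 nm absorbance of p-nitroaniline, reads at 0 and 120 min. Read-out basis: percent activation relative to control range. Replicates: singlicate.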
caTPT1 confirm: Candida albicans TPT1 inhibitors, confirmation, biochemical, fluorescence polarization, triplicate. AID 2149, 2009. hit rate 74% among 2,400. recombinant caTPT1, RNase T1 coupled. shares compounds with TPT1 inhibitor. inhibition, % at 5 µM;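 active = inhibition above the primary screen limit, the mean inhibition of all tested compounds plus 3 SD, cut at about 25% in these data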
RNase T1 counter: RNase T1 inhibitors, counter-screen for TPT1 inhibitor project, biochemical, fluorescence polarization; shares compounds with TPT1 inhibitor; RNase T1 cleavage, 1536-well; inhibition, % at 5 µM; hit rate 83% among 2,400; AID 2153, 2009;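 active = inhibition above the solvent-only control well mean plus 3 SD, limit set per screening run, cut at about 23% in these data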;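 note: plate controls were DMSO wells with enzyme for no effect and wells without RNase T1 for full effect; inhibitors block cleavage so intact labeled substrate keeps polarization high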
IDE cell inh cf: human IDE inhibitors in live cells, confirmation, fluorescence polarization, HEK cells, FAbetaB substrate | inhibition, % at 5.59 µM | hit rate 51% among 1,200 | AID 435028, 2010 | FAbetaB cleavage | shares compounds with IDE cell inh;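 active = mean inhibition across triplicate wells above the cutoff set by the earlier primary insulin-degrading enzyme screen, cut at about 16% in these data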;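 note: 0% = DMSO wells and 100% = 60 µM reference IDE inhibitor Ii1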
HEK cytotox: cytotoxicity in HEK cells, cytotoxicity control for IDE inhibitor project, cell-based, luminescence. shares compounds with IDE cell inh. HEK293 cytotoxicity, ATP luminescence. inhibition, % at 5.59 µM. hit rate 28% among 1,200. AID 449730, 2010; in the data active = inhibition above about 22%;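 note: 0% = vehicle wells and 100% = reference cytotoxic drug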
* marks the source's active call; other numbers are inactive results; . = not tested or not shown; + = active, no number.

SMILES	proCasp7 act	IDE cell activ	IDE cell inh	TPT1 inhibitor	procasp3 activ	caTPT1 confirm	RNase T1 counter	IDE cell inh cf	HEK cytotox
O=C1/C(=C/c2ccccc2)Nc2ccccc21	7	-13	28*	63*	0	64*	70*	32*	6
Cc1c(N2C(=O)/C(=C\c3ccc(N(C)C)cc3)N(C)C2=S)c(=O)n(-c2ccccc2)n1C	5	-36	53*	150*	-5	132*	133*	40*	13
CCOc1cc(N2CCOCC2)c(OCC)cc1NC(=O)COC(=O)CCOc1cc(C)ccc1C	-3	4	-5	-2	8	.	.	.	.
Cn1cc(/C=C/c2cc[n+](C)cc2)c2cc(Cl)ccc21	-4	-12	38*	60*	0	68*	70*	62*	81*
COc1ccc2c3c([nH]c2c1)C1CC2C(CC(O)C(OC)C2CO)CN1CC3 (stereo not drawn)	-4	2	1	-2	2	.	.	.	.
CC(=Nc1ccc(Br)cc1)c1sc2ccccc2c1O	-7	-57	20*	78*	-10	88*	95*	54*	15
COc1cc(OC)cc(-c2c(-c3cccs3)c3cc(-c4ccc(CN5CCOCC5)cc4)ccc3n2C)c1	-3	4	8	.	2	.	.	.	.
COc1cc(/C=C2/SC(=S)N(c3c(C)n(C)n(-c4ccccc4)c3=O)C2=O)ccc1O	-27	-34	18*	29*	-24	29*	42*	46*	11
CCc1ccc(NC(=O)CSc2n[nH]c(=O)n2C2CC2)cc1	.	-1	.	.	.	.	.	.	.
Cc1cc(/C=C2\SC(=S)N(C)C2=O)c(C)n1-c1ccccc1O	0	-47	27*	147*	-13	147*	142*	29*	47*
CC(C)OC(=O)c1cc(=O)[nH]c2ccccc12	1	-2	1	-1	2	.	.	.	.
O=C(O)C1CCN(C(=O)c2ccccc2N2C(=O)[C@@H]3Cc4c([nH]c5ccccc45)C(c4cccc(Cl)c4)N3C2=O)CC1 (stereo partly drawn)	1	-2	1	-1	5	.	.	.	.
O=C1C(Cl)=C(NCCCN2CCOCC2)C(=O)N1CCc1ccccc1	-6	0	-2	-5	-2	.	.	.	.
CC(C)(C)C1CCC2(CC1)C(C#N)=C(SCC(=O)Nc1ccccc1)NC(=O)C2C#N (stereo not drawn)	-4	6	5	5	-7	.	.	.	.
COCCCNCC(O)COc1ccccc1F (stereo not drawn)	3	6	5	1	1	.	.	.	.
O=C(NC1CCCCC1)c1cccc2c1C(=O)c1ccc(N3CCCC3)cc1S2(=O)=O	-2	-6	14	.	-1	.	.	.	.
Cc1ccc(NC(=O)c2oc3ccc(Br)cc3c2C)cc1S(=O)(=O)N1CCOCC1	.	5	.	.	.	.	.	.	.
O=C(NCC1CCCN(Cc2cccc(F)c2)C1)c1cccc2ccccc12 (stereo not drawn)	-5	2	4	0	1	.	.	.	.
COc1ccc(-n2nnnc2SCC(N)=O)cc1	3	2	7	-5	2	.	.	.	.
O=c1[nH]c(/C=C/c2ccc(Br)cc2)nc2ccccc12	-1	3	-1	-2	3	.	.	.	.
CCN(CC)c1ccc(/C=C(/C#N)c2nc3ccccc3[nH]2)c(OC(C)C)c1	-26	-154	141*	163*	1	163*	149*	149*	32*
Nc1c(C(=O)OCC2CCCO2)c2nc3ccccc3nc2n1C1CCCC1 (stereo not drawn)	0	-1	-3	-4	9	.	.	.	.
COc1cc2c(cc1OC)C(=Cc1ccc(N(C)C)cc1)C=C2	.	-2	.	.	.	.	.	.	.
C=CCN1C(=O)/C(=C/C=C2/N(CC)c3ccc(S(=O)(=O)N(C)C)cc3N2CC)SC1=S	-26	-101	22*	161*	-24	144*	138*	160*	39*
N#CC1=C(SCC(=O)c2cc3ccccc3oc2=O)NC(=O)C(C#N)C12CCCC2 (stereo not drawn)	3	-22	21*	49*	-2	30*	39*	9	12
SMILES	proCasp7 act	IDE cell activ	IDE cell inh	TPT1 inhibitor	procasp3 activ	caTPT1 confirm	RNase T1 counter	IDE cell inh cf	HEK cytotox
CCOC(=O)/C(=C/C=C1\Sc2ccccc2N1CC)C(C)=O	-20	-146	101*	174*	-19	189*	170*	143*	20
O=C(Nc1cc(Cl)ccc1O)C1CC(c2ccccc2Cl)=NO1 (stereo not drawn)	.	6	.	.	.	.	.	.	.
O=C(N/N=C/C=C\c1ccc([N+](=O)[O-])cc1)c1cccnc1	0	.	-2	0	-2	.	.	.	.
CN(C)c1ccc(/C=C(/NC(=O)c2ccccc2Cl)C(=O)NCCN2CCOCC2)cc1	-6	3	18*	47*	4	120*	128*	2	11
N#C/C(=C\c1ccc(N2CCCCC2)o1)C(N)=O	-15	-50	32*	+	2	171*	164*	50*	10
COCCN1C(=O)/C(=C/c2ccc(N3CCCC3)cc2)SC1=S	17	-37	26*	133*	-4	138*	131*	77*	13
Cc1ccc(O)c(C(=O)c2cc(C#N)c(=O)n(-c3nccs3)c2)c1	-10	-43	51*	56*	-1	54*	61*	65*	10
CN(C)c1ccc(/C=C/C(=O)c2cccnc2)cc1	-25	-108	30*	93*	-25	100*	100*	43*	11
O=C1/C(=C\c2cc([N+](=O)[O-])ccc2O)SC(=S)N1Cc1ccc(Cl)cc1	-18	-57	40*	43*	-19	47*	57*	130*	15
O=C(Nc1ccc2c(c1)OCO2)[C@@H]1[C@@H]2C(=O)N(C3CCCCC3)C(=O)[C@@H]2C2c3ccccc3C=CN21 (stereo partly drawn)	-2	.	-5	62*	5	52*	63*	.	.
C=CCN1C(=O)/C(=C/c2ccc(O)cc2)S/C1=N/c1nccs1	3	-111	119*	73*	-6	93*	92*	94*	20
